Converted amounts (≈) assume the structure as drawn.
System: Escherichia coli
Experiment: Antibacterial activity against Escherichia coli JM109 measured after 24 hrs by two-fold serial dilution method
Format: functional
Settings: JM109, 24 h
How it was run: (§1)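 MIC by two-fold serial broth microdilution in 96-well plates, following NCCLS recommendations. Chloromycin, norfloxacin and fluconazole serve as reference drugs. The MIC is read as the lowest concentration that inhibits growth, in µg/mL.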

Row | SMILES | MIC [µg/mL]
1 | COc1ccc2cc3[n+](cc2c1OCc1nc2ccccc2n1Cc1ccc(F)cc1)CCc1cc2c(cc1-3)OCO2.[Cl-] | 512
2 | COc1ccc2cc3[n+](cc2c1OCc1nc2ccccc2[nH]1)CCc1cc2c(cc1-3)OCO2.[Cl-] | 512
3 | COc1ccc2cc3[n+](cc2c1OCc1nc2ccc(F)cc2[nH]1)CCc1cc2c(cc1-3)OCO2.[Cl-] | 32
4 | O=C(N[C@H](CO)[C@H](O)c1ccc([N+](=O)[O-])cc1)C(Cl)Cl [CHLORAMPHENICOL] | 32 (≈ 99 µM)
5 | CCn1cc(C(=O)O)c(=O)c2cc(F)c(N3CCNCC3)cc21 [NORFLOXACIN] | 1 (≈ 3.13 µM)

System: Staphylococcus aureus
Experiment: Antibacterial activity against Staphylococcus aureus ATCC 25923 measured after 24 hrs by two-fold serial dilution method
Format: functional
Settings: ATCC 25923, 24 h
How it was run: as §1

Row | SMILES | MIC [µg/mL]
6 | COc1ccc2cc3[n+](cc2c1OCc1nc2ccccc2n1Cc1ccc(F)cc1)CCc1cc2c(cc1-3)OCO2.[Cl-] | 512
7 | COc1ccc2cc3[n+](cc2c1OCc1nc2ccccc2[nH]1)CCc1cc2c(cc1-3)OCO2.[Cl-] | 512
8 | COc1ccc2cc3[n+](cc2c1OCc1nc2ccc(F)cc2[nH]1)CCc1cc2c(cc1-3)OCO2.[Cl-] | 8
9 | O=C(N[C@H](CO)[C@H](O)c1ccc([N+](=O)[O-])cc1)C(Cl)Cl [CHLORAMPHENICOL] | 16 (≈ 49.5 µM)
10 | CCn1cc(C(=O)O)c(=O)c2cc(F)c(N3CCNCC3)cc21 [NORFLOXACIN] | 2 (≈ 6.26 µM)

System: Pseudomonas aeruginosa
Experiment: Antibacterial activity against Pseudomonas aeruginosa measured after 24 hrs by two-fold serial dilution method
Format: functional
Settings: not given
How it was run: as §1

Row | SMILES | MIC [µg/mL]
11 | COc1ccc2cc3[n+](cc2c1OCc1nc2ccccc2n1Cc1ccc(F)cc1)CCc1cc2c(cc1-3)OCO2.[Cl-] | 512
12 | COc1ccc2cc3[n+](cc2c1OCc1nc2ccccc2[nH]1)CCc1cc2c(cc1-3)OCO2.[Cl-] | 256
13 | COc1ccc2cc3[n+](cc2c1OCc1nc2ccc(F)cc2[nH]1)CCc1cc2c(cc1-3)OCO2.[Cl-] | 256
14 | O=C(N[C@H](CO)[C@H](O)c1ccc([N+](=O)[O-])cc1)C(Cl)Cl [CHLORAMPHENICOL] | 32 (≈ 99 µM)
15 | CCn1cc(C(=O)O)c(=O)c2cc(F)c(N3CCNCC3)cc21 [NORFLOXACIN] | 16 (≈ 50.1 µM)

System: Salmonella typhi
Experiment: Antibacterial activity against Salmonella typhi measured after 24 hrs by two-fold serial dilution method
Format: functional, Salmonella enterica subsp. enterica serovar Typhi
Settings: Salmonella enterica
How it was run: (§2)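 Two-fold serial dilution in 96-well microtest plates following NCCLS guidance (micro broth dilution). Chloromycin and norfloxacin serve as positive controls. MIC is reported in µg/mL.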

Row | SMILES | MIC [µg/mL]
16 | COc1ccc2cc3[n+](cc2c1OCc1nc2ccccc2n1Cc1ccc(F)cc1)CCc1cc2c(cc1-3)OCO2.[Cl-] | 8
17 | COc1ccc2cc3[n+](cc2c1OCc1nc2ccccc2[nH]1)CCc1cc2c(cc1-3)OCO2.[Cl-] | 16
18 | COc1ccc2cc3[n+](cc2c1OCc1nc2ccc(F)cc2[nH]1)CCc1cc2c(cc1-3)OCO2.[Cl-] | 16
19 | O=C(N[C@H](CO)[C@H](O)c1ccc([N+](=O)[O-])cc1)C(Cl)Cl [CHLORAMPHENICOL] | 32 (≈ 99 µM)
20 | CCn1cc(C(=O)O)c(=O)c2cc(F)c(N3CCNCC3)cc21 [NORFLOXACIN] | 4 (≈ 12.5 µM)

System: Micrococcus luteus
Experiment: Antibacterial activity against Micrococcus luteus ATCC 4698 measured after 24 hrs by two-fold serial dilution method
Format: functional
Settings: NCTC 2665, 24 h
How it was run: as §1

Row | SMILES | MIC [µg/mL]
21 | COc1ccc2cc3[n+](cc2c1OCc1nc2ccccc2n1Cc1ccc(F)cc1)CCc1cc2c(cc1-3)OCO2.[Cl-] | 512
22 | COc1ccc2cc3[n+](cc2c1OCc1nc2ccccc2[nH]1)CCc1cc2c(cc1-3)OCO2.[Cl-] | 32
23 | COc1ccc2cc3[n+](cc2c1OCc1nc2ccc(F)cc2[nH]1)CCc1cc2c(cc1-3)OCO2.[Cl-] | 16
24 | O=C(N[C@H](CO)[C@H](O)c1ccc([N+](=O)[O-])cc1)C(Cl)Cl [CHLORAMPHENICOL] | 8 (≈ 24.8 µM)
25 | CCn1cc(C(=O)O)c(=O)c2cc(F)c(N3CCNCC3)cc21 [NORFLOXACIN] | 2 (≈ 6.26 µM)

System: Bacillus subtilis
Experiment: Antibacterial activity against Bacillus subtilis measured after 24 hrs by two-fold serial dilution method
Format: functional
Settings: not given
How it was run: as §1

Row | SMILES | MIC [µg/mL]
26 | COc1ccc2cc3[n+](cc2c1OCc1nc2ccccc2n1Cc1ccc(F)cc1)CCc1cc2c(cc1-3)OCO2.[Cl-] | 512
27 | COc1ccc2cc3[n+](cc2c1OCc1nc2ccccc2[nH]1)CCc1cc2c(cc1-3)OCO2.[Cl-] | 512
28 | COc1ccc2cc3[n+](cc2c1OCc1nc2ccc(F)cc2[nH]1)CCc1cc2c(cc1-3)OCO2.[Cl-] | 256
29 | O=C(N[C@H](CO)[C@H](O)c1ccc([N+](=O)[O-])cc1)C(Cl)Cl [CHLORAMPHENICOL] | 32 (≈ 99 µM)
30 | CCn1cc(C(=O)O)c(=O)c2cc(F)c(N3CCNCC3)cc21 [NORFLOXACIN] | 4 (≈ 12.5 µM)

System: not listed separately
Experiment: Antifungal activity against Saccharomyces cerevisiae measured after 24 hrs by two-fold serial dilution method
Format: functional
Settings: not given
How it was run: as §1

Row | SMILES | MIC80 [µg/mL]
31 | COc1ccc2cc3[n+](cc2c1OCc1nc2ccccc2n1Cc1ccc(F)cc1)CCc1cc2c(cc1-3)OCO2.[Cl-] | 256
32 | COc1ccc2cc3[n+](cc2c1OCc1nc2ccccc2[nH]1)CCc1cc2c(cc1-3)OCO2.[Cl-] | 512
33 | COc1ccc2cc3[n+](cc2c1OCc1nc2ccc(F)cc2[nH]1)CCc1cc2c(cc1-3)OCO2.[Cl-] | 256

System: not listed separately
Experiment: Antifungal activity against Candida utilis measured after 24 hrs by two-fold serial dilution method
Format: functional
Settings: Cyberlindnera jadinii
How it was run: as §1

Row | SMILES | MIC80 [µg/mL]
34 | COc1ccc2cc3[n+](cc2c1OCc1nc2ccccc2n1Cc1ccc(F)cc1)CCc1cc2c(cc1-3)OCO2.[Cl-] | 8
35 | COc1ccc2cc3[n+](cc2c1OCc1nc2ccccc2[nH]1)CCc1cc2c(cc1-3)OCO2.[Cl-] | 64
36 | COc1ccc2cc3[n+](cc2c1OCc1nc2ccc(F)cc2[nH]1)CCc1cc2c(cc1-3)OCO2.[Cl-] | 64

System: Proteus vulgaris
Experiment: Antibacterial activity against Bacillus proteus ATCC 13315 measured after 24 hrs by two-fold serial dilution method
Format: functional
Settings: ATCC 13315, 24 h
How it was run: as §1

Row | SMILES | MIC [µg/mL]
37 | COc1ccc2cc3[n+](cc2c1OCc1nc2ccccc2n1Cc1ccc(F)cc1)CCc1cc2c(cc1-3)OCO2.[Cl-] | 32
38 | COc1ccc2cc3[n+](cc2c1OCc1nc2ccccc2[nH]1)CCc1cc2c(cc1-3)OCO2.[Cl-] | 256
39 | COc1ccc2cc3[n+](cc2c1OCc1nc2ccc(F)cc2[nH]1)CCc1cc2c(cc1-3)OCO2.[Cl-] | 16
40 | O=C(N[C@H](CO)[C@H](O)c1ccc([N+](=O)[O-])cc1)C(Cl)Cl [CHLORAMPHENICOL] | 32 (≈ 99 µM)
41 | CCn1cc(C(=O)O)c(=O)c2cc(F)c(N3CCNCC3)cc21 [NORFLOXACIN] | 8 (≈ 25.1 µM)

System: Staphylococcus aureus
Experiment: Antibacterial activity against methicillin-resistant Staphylococcus aureus N315 measured after 24 hrs by two-fold serial dilution method
Format: functional
Settings: N315, 24 h
How it was run: as §2

Row | SMILES | MIC [µg/mL]
42 | COc1ccc2cc3[n+](cc2c1OCc1nc2ccccc2n1Cc1ccc(F)cc1)CCc1cc2c(cc1-3)OCO2.[Cl-] | 512
43 | COc1ccc2cc3[n+](cc2c1OCc1nc2ccccc2[nH]1)CCc1cc2c(cc1-3)OCO2.[Cl-] | 256
44 | COc1ccc2cc3[n+](cc2c1OCc1nc2ccc(F)cc2[nH]1)CCc1cc2c(cc1-3)OCO2.[Cl-] | 512
45 | O=C(N[C@H](CO)[C@H](O)c1ccc([N+](=O)[O-])cc1)C(Cl)Cl [CHLORAMPHENICOL] | 16 (≈ 49.5 µM)
46 | CCn1cc(C(=O)O)c(=O)c2cc(F)c(N3CCNCC3)cc21 [NORFLOXACIN] | 8 (≈ 25.1 µM)

System: Candida albicans
Experiment: Antifungal activity against Candida albicans ATCC 76615 measured after 24 hrs by two-fold serial dilution method
Format: functional
Settings: ATCC 76615, 24 h
How it was run: as §1

Row | SMILES | MIC80 [µg/mL]
47 | COc1ccc2cc3[n+](cc2c1OCc1nc2ccccc2n1Cc1ccc(F)cc1)CCc1cc2c(cc1-3)OCO2.[Cl-] | 512
48 | COc1ccc2cc3[n+](cc2c1OCc1nc2ccccc2[nH]1)CCc1cc2c(cc1-3)OCO2.[Cl-] | 256
49 | COc1ccc2cc3[n+](cc2c1OCc1nc2ccc(F)cc2[nH]1)CCc1cc2c(cc1-3)OCO2.[Cl-] | 512

System: Aspergillus flavus
Experiment: Antifungal activity against Aspergillus flavus measured after 24 hrs by two-fold serial dilution method
Format: functional
Settings: not given
How it was run: as §1

Row | SMILES | MIC80 [µg/mL]
50 | COc1ccc2cc3[n+](cc2c1OCc1nc2ccccc2n1Cc1ccc(F)cc1)CCc1cc2c(cc1-3)OCO2.[Cl-] | 16
51 | COc1ccc2cc3[n+](cc2c1OCc1nc2ccccc2[nH]1)CCc1cc2c(cc1-3)OCO2.[Cl-] | 32
52 | COc1ccc2cc3[n+](cc2c1OCc1nc2ccc(F)cc2[nH]1)CCc1cc2c(cc1-3)OCO2.[Cl-] | 32
